Data on 23 compounds can be found in ChEMBL document CHEMBL4308830, “Design, Synthesis, and Characterization of 4-Undecylpiperidine-2-carboxamides as Positive Allosteric Modulators of the Serotonin (5-HT) 5-HT2C Receptor” (J Med Chem, 2018).

The source made the active and inactive calls. The rule behind the calls is not given here.

The target in data set [1] is T1, 5-hydroxytryptamine receptor 2C (Homo sapiens) (UniProt P28335).
T1 sequence (whole entry): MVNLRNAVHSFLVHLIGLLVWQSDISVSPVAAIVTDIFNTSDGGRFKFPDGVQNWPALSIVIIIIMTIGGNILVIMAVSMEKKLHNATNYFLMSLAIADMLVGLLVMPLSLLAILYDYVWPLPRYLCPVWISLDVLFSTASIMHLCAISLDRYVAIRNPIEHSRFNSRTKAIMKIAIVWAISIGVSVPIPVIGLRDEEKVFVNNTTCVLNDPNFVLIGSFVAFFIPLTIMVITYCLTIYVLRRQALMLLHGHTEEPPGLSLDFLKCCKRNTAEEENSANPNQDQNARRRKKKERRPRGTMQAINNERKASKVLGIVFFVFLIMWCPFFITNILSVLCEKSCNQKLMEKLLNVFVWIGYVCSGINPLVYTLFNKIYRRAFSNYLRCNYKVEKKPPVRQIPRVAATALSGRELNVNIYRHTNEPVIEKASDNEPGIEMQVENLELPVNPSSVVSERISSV
As to the kind of experiment: Positive allosteric modulation of human 5-HT2CR expressed in CHO cells assessed as 5-HT-induced intracellular calcium release at 1 nM preincubated for 15 mins followed by 5-HT addition by calcium-4 dye based FLIPR assay (reference value: 100%). In kind it is functional, cell-based. In short, it runs like this: (§1)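 CHO cells stably expressing human unedited INI 5-HT2CR were plated, serum-starved 3 h, then loaded with Calcium 4 dye plus 2.5 mM probenecid (60 min 37 °C, then 15 min RT). Compound (1 nM) was added; the read after this addition gave intrinsic agonism. 5-HT (10 pM–10 μM) followed 15 min later. FLIPR-TETRA: 10 s baseline, 1 s reads for 120 s after compound and 360 s after 5-HT. Emax came from 4-parameter fits, ≥3 biological replicates in triplicate.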

The target in data set [2] is T1, 5-hydroxytryptamine receptor 2C (Homo sapiens). As to the kind of experiment: Intrinsic agonist activity at human 5-HT2CR expressed in CHO cells assessed as induction of intracellular calcium release at 1 nM incubated for 15 mins measured every 1 sec for 120 secs by calcium-4 dye based FLIPR assay. In kind it is functional, cell-based. In short, it runs like this: as §1

A further data set has as its system CHO. As to the kind of experiment: Cytotoxicity against CHO cells at 0.1 to 1000 nM after 1 hrs by LDH release assay. In kind it is cell-based, Cricetulus griseus. Conditions: chinese hamster, 1 µM. The procedure, abridged: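 Lactate dehydrogenase release assay for cytotoxicity, compounds tested at 0.1 nM and 1 μM.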

For `CCCCCCCCCCC[C@H]1CCN[C@@H](C(=O)N[C@@H](CO)[C@@H](O)c2ccccc2)C1`, the maximal response (Emax) in data set [1] is 102%. For the same compound, in data set [2], the result was inactive.

As for `CCCCCCCCCCC[C@@H]1CCN[C@H](C(=O)NC[C@H](O)CCl)C1`, the Activity result with CHO is “Non-Toxic”. In data set [1], the Emax was determined as 114%. Further, the outcome in data set [2] was inactive.

For `CCCCCCCCCCC[C@@H]1CCN[C@H](C(=O)N[C@@H](Cc2ccc(O)cc2)C(=O)OC)C1`, the Emax in data set [1] is 104%. In data set [2], the result was inactive.

With `CCCCCCCCCCC[C@@H]1CCN[C@H](C(=O)N[C@H](C(=O)OC)[C@H](C)O)C1`, the Emax in data set [1] was 102%. Moreover, the result in data set [2] was inactive.

As for `CCCCCCCCCCC[C@@H]1CCN[C@H](C(=O)O)C1` (relative stereo), the Emax in data set [1] is 109%. In addition, the result in data set [2] was inactive.

`O=C(N[C@H](CO)[C@H](O)c1ccccc1)[C@@H]1C[C@H](C2CCCCC2)CCN1`: the Activity result in the data set on CHO is recorded as “Non-Toxic”. The Emax in data set [1] is 105%. The result in data set [2] was inactive.

Take `CCCCCCCCCCC[C@@H]1CCN[C@H](C(=O)NC[C@@H](O)CO)C1`: the Emax in data set [1] came out at 106%. In data set [2], the outcome was inactive.

With `CCCCCCCCCCC[C@@H]1CCN[C@H](C(=O)NCCN2CCOCC2)C1` (relative stereo), in data set [1], the Emax came out at 107%. In addition, in data set [2], the result was inactive.

As to `O=C(N[C@H](CO)[C@H](O)c1ccccc1)[C@H]1C[C@@H](CCC2CCCCC2)CCN1`, the Activity result in the data set with CHO was “Non-Toxic”. Moreover, in data set [1], the Emax turned out to be 89.6%. For the same compound, the outcome in data set [2] was inactive.

`CCCCCCCCCCC[C@@H]1CCN[C@H](C(=O)NC(CO)CO)C1` (relative stereo): the Activity result with CHO is “Non-Toxic”. Further, in data set [1], the Emax was 108%. In data set [2], the result was inactive.

Take `CC1CCC(CC[C@H]2CCN[C@@H](C(=O)N[C@@H](CO)[C@@H](O)c3ccccc3)C2)CC1` (stereo partly drawn): in data set [1], the Emax stood at 116%. The result in data set [2] was inactive.

As for `CCCCCCCCCCC[C@H]1CCN[C@@H](C(=O)N[C@H](CO)[C@H](O)c2ccccc2)C1`, the Emax in data set [1] was 93.9%. In addition, in data set [2], the result was inactive.

For `CCCCCCCCCCC[C@@H]1CCN[C@H](C(=O)N[C@H](CO)[C@H](O)c2ccccc2)C1`, in the data set with CHO, the Activity entry is recorded as “Non-Toxic”. For the same compound, the Emax in data set [1] was determined as 85.1%. Further, the result in data set [2] was inactive.

Take `CCCCCCCCCCC[C@@H]1CCN[C@H](C(=O)NC[C@H](O)CO)C1`: the Emax in data set [1] was found to be 114%. Moreover, in data set [2], the result was inactive.

Turning to `CCCCCCCCCCC[C@@H]1CCN[C@H](C(=O)N[C@@H](CO)[C@H](C)O)C1`, the Emax in data set [1] was found to be 112%. Besides, the result in data set [2] was inactive.

For the compound `O=C(N[C@H](CO)[C@H](O)c1ccccc1)[C@H]1C[C@@H](C2CCCCC2)CCN1`, in the data set with CHO, the Activity entry was “Non-Toxic”. Besides, the Emax in data set [1] turned out to be 104%. For the same compound, the outcome in data set [2] was inactive.

For the compound `CCCCCCCCCCC[C@@H]1CCN[C@H](C(=O)N[C@H](CO)[C@@H](C)O)C1`, in data set [1], the Emax amounted to 111%. Besides, in data set [2], the result was inactive.

On to `O=C(N[C@H](CO)[C@H](O)c1ccccc1)[C@@H]1C[C@H](CCC2CCCCC2)CCN1`, for which, in data set [1], the Emax turned out to be 96%. Besides, the outcome in data set [2] was inactive.

As for `CC1CCC(CC[C@@H]2CCN[C@H](C(=O)N[C@@H](CO)[C@@H](O)c3ccccc3)C2)CC1` (stereo partly drawn), in data set [1], the Emax was 107%. The result in data set [2] was inactive.

With `CCCCCCCCCCC[C@@H]1CCN[C@H](C(=O)NCCO)C1` (relative stereo), the Activity entry with CHO is given as “Non-Toxic”. Moreover, the Emax in data set [1] is 108%. Moreover, in data set [2], the outcome was inactive.

As to `CCCCCCCCCCC[C@@H]1CCN[C@H](C(=O)N[C@@H](CO)C(=O)OC)C1`, the Emax in data set [1] was found to be 99.6%. For the same compound, the result in data set [2] was inactive.

As to `CCCCCCCCCCC[C@@H]1CCN[C@H](C(=O)N[C@@H](CO)[C@@H](O)c2ccccc2)C1`, in data set [1], the Emax was 109%. For the same compound, the outcome in data set [2] was inactive.

`CCCCCCCCCCC[C@@H]1CCN[C@H](C(=O)N[C@@H](Cc2cc3ccccc3[nH]2)C(=O)OC)C1`: the Emax in data set [1] was determined as 102%. In addition, in data set [2], the outcome was inactive.
